# From ChEMBL document CHEMBL1133016, “Opiate aromatic pharmacophore structure-activity relationships in CTAP analogues determined by topographical bias, two-dimensional NMR, and biological activity assays” (J Med Chem, 2000)
# Bridge positions count the residues as written; N and C are the ends. Square brackets hold non-standard residues; d marks the D form. Peptide text beside a SMILES is read from it. dTic = O=C(O)[C@H]1Cc2ccccc2CN1; Pen = CC(C)(S)[C@H](N)C(=O)O
# Key:
# Cavia porcellus [1] = organism: Cavia porcellus; assay: Evaluated for antagonist activity as the rightward fold shift of dose response curve of the known agonist PL-017 in Guinea pig ileum (GPI) at 1 uM concentration of compound; type: functional
# In short: (§1)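 Longitudinal muscle-myenteric plexus strips from nonterminal ileum of male Hartley guinea pigs (250-500 g). Held in Krebs-bicarbonate at 37 °C under 95% O₂/5% CO₂, 1 g resting tension after 15 min unloaded equilibration. Stimulated transmurally at 0.1 Hz, 0.4 ms pulses, supramaximal voltage. Agonist twitch effect read after 3 min incubation; antagonist added 2 min before agonist. Mean ± SEM.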
# Cavia porcellus [2] = organism: Cavia porcellus; assay: Evaluated for agonist activity as percent inhibition in electrically evoked twitch height in Guinea pig ileum (GPI) at 1 uM concentration of compound; type: functional; in short: as §1
# Mus musculus = organism: Mus musculus; assay: Evaluated for agonist activity as percent inhibition in electrically evoked twitch height in mouse vas deferens (MVD) at 1 uM concentration of compound; type: functional
# In short: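 Vasa deferentia from male ICR mice (25-40 g), held in magnesium-free Krebs at 37 °C under 95% O₂/5% CO₂. Hung 15 min without tension, then under 0.5 g resting tension. Stimulated transmurally at 0.1 Hz, 2 ms pulses, supramaximal voltage. Twitch inhibition read 3 min after agonist, expressed relative to the pre-dose twitch height. Mean ± SEM.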
# Mu-type opioid receptor = Mu-type opioid receptor (Rattus norvegicus, UniProt P33535); assay: Binding affinity for rat brain Opioid receptor mu 1
# Mu-type opioid receptor, sequence (P33535 whole entry): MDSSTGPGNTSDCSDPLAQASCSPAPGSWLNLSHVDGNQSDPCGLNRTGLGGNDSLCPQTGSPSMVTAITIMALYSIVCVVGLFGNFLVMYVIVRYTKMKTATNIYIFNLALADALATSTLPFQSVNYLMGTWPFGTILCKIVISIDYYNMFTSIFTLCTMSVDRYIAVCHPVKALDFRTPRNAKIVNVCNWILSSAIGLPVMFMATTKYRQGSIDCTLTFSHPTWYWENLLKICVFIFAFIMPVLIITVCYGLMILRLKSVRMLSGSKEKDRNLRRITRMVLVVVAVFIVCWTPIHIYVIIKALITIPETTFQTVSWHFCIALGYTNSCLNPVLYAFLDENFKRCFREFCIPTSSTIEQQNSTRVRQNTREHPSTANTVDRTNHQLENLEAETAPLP
# In short: (§2)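 Whole-brain membranes from adult Sprague-Dawley rats (250-300 g), homogenized at 0 °C in 50 mM Tris-HCl pH 7.4, centrifuged at 48 000g, and preincubated at 25 °C to strip endogenous ligand. Competition run for 3 h at 25 °C in Tris-HCl with BSA, bestatin, bacitracin, captopril and PMSF. Radioligand was [3H][4′-Cl-Phe4]DPDPE 0.75 nM for δ or [3H]DAMGO 1.0 nM for μ, with ≥10 analogue concentrations. Nonspecific binding defined with 10 µM naltrexone; each analogue tested ≥3 times.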
# [3] = molecular target: Delta-type opioid receptor (Rattus norvegicus, UniProt P33533); assay: Binding affinity for rat brain Opioid receptor delta 1; in short: as §2
# Delta-type opioid receptor, sequence (P33533 whole entry): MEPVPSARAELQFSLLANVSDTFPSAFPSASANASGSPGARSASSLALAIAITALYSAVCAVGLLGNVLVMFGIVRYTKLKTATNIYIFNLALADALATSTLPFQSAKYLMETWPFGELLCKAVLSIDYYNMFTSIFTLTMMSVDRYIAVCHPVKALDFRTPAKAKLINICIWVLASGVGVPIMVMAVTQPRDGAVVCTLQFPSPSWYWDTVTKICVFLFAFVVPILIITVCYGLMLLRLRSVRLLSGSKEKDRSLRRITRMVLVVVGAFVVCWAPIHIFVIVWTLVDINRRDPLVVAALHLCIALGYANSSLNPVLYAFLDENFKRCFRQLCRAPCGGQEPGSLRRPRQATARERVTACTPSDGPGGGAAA
# Cavia porcellus [4] = organism: Cavia porcellus; assay: Evaluated for antagonist activity as the rightward fold shift of dose response curve of the known agonist PL-017 in Guinea pig ileum (GPI). 1-fold indicates no change in the dose response curve; type: functional; in short: as §1
Compound,PL-017 shift (Cavia porcellus [1]),inhibition at 1 µM (Cavia porcellus [2]),inhibition at 1 µM (Mus musculus),IC50 (Mu-type opioid receptor),IC50 [3],PL-017 shift (Cavia porcellus [4])
C[C@@H](O)[C@H](NC(=O)[C@H]1NC(=O)[C@H]([C@@H](C)O)NC(=O)[C@H](CCCNC(=N)N)NC(=O)[C@@H](Cc2c[nH]c3ccccc23)NC(=O)[C@H](Cc2ccc(O)cc2)NC(=O)[C@@H](NC(=O)[C@H](N)Cc2ccccc2)CSSC1(C)C)C(N)=O,55,4%,17%,–,–,–
C[C@@H](O)[C@H](NC(=O)[C@H]1NC(=O)[C@H]([C@@H](C)O)NC(=O)[C@H](CCCN=C(N)N)NC(=O)[C@@H](Cc2c[nH]c3ccccc23)NC(=O)[C@H](Cc2ccc(O)cc2)NC(=O)[C@@H](NC(=O)[C@H](N)[C@@H](C)c2ccccc2)CSSC1(C)C)C(N)=O [listing 1 of 2 here],–,–,–,21 nM,1320 nM,–
C[C@@H](O)[C@H](NC(=O)[C@H]1NC(=O)[C@H]([C@@H](C)O)NC(=O)[C@H](CCCN=C(N)N)NC(=O)[C@@H](Cc2c[nH]c3ccccc23)NC(=O)[C@H](Cc2ccc(O)cc2)NC(=O)[C@@H](NC(=O)[C@H](N)[C@@H](C)c2ccccc2)CSSC1(C)C)C(N)=O [listing 2 of 2 here],15,0%,8%,–,–,–
C[C@H](c1ccccc1)[C@@H](N)C(=O)N[C@H]1CSSC(C)(C)[C@@H](C(=O)N[C@H](C(N)=O)[C@@H](C)O)NC(=O)[C@H]([C@@H](C)O)NC(=O)[C@H](CCCN=C(N)N)NC(=O)[C@@H](Cc2c[nH]c3ccccc23)NC(=O)[C@H](Cc2ccc(O)cc2)NC1=O [listing 1 of 2 here],–,–,–,20 nM,1190 nM,–
C[C@H](c1ccccc1)[C@@H](N)C(=O)N[C@H]1CSSC(C)(C)[C@@H](C(=O)N[C@H](C(N)=O)[C@@H](C)O)NC(=O)[C@H]([C@@H](C)O)NC(=O)[C@H](CCCN=C(N)N)NC(=O)[C@@H](Cc2c[nH]c3ccccc23)NC(=O)[C@H](Cc2ccc(O)cc2)NC1=O [listing 2 of 2 here],19,0%,34%,–,–,–
C[C@H](c1c[nH]c2ccccc12)[C@H](N)C(=O)N[C@H]1CSSC(C)(C)[C@@H](C(=O)N[C@H](C(N)=O)[C@@H](C)O)NC(=O)[C@H]([C@@H](C)O)NC(=O)[C@H](CCCNC(=N)N)NC(=O)[C@@H](Cc2c[nH]c3ccccc23)NC(=O)[C@H](Cc2ccc(O)cc2)NC1=O,–,–,–,3400 nM,7460 nM,–
C[C@H](c1c[nH]c2ccccc12)[C@H](N)C(=O)N[C@H]1CSSC(C)(C)[C@@H](C(=O)N[C@H](C(N)=O)[C@@H](C)O)NC(=O)[C@H]([C@@H](C)O)NC(=O)[C@H](CCCN=C(N)N)NC(=O)[C@@H](Cc2c[nH]c3ccccc23)NC(=O)[C@H](Cc2ccc(O)cc2)NC1=O,1,0%,0%,–,–,–
C[C@@H](O)[C@H](NC(=O)[C@H]1NC(=O)[C@H]([C@@H](C)O)NC(=O)[C@H](CCCN=C(N)N)NC(=O)[C@@H](Cc2c[nH]c3ccccc23)NC(=O)[C@H](Cc2ccc(O)cc2)NC(=O)[C@@H](NC(=O)[C@H](N)Cc2c[nH]c3ccccc23)CSSC1(C)C)C(N)=O [listing 1 of 2 here],–,–,–,1.39 nM,3530 nM,–
C[C@@H](O)[C@H](NC(=O)[C@H]1NC(=O)[C@H]([C@@H](C)O)NC(=O)[C@H](CCCN=C(N)N)NC(=O)[C@@H](Cc2c[nH]c3ccccc23)NC(=O)[C@H](Cc2ccc(O)cc2)NC(=O)[C@@H](NC(=O)[C@H](N)Cc2c[nH]c3ccccc23)CSSC1(C)C)C(N)=O [listing 2 of 2 here],1,43%,13.6%,–,–,–
C[C@@H](O)[C@H](NC(=O)[C@H]1NC(=O)[C@H]([C@@H](C)O)NC(=O)[C@H](CCCNC(=N)N)NC(=O)[C@@H](Cc2c[nH]c3ccccc23)NC(=O)[C@H](Cc2ccc(O)cc2)NC(=O)[C@@H](NC(=O)[C@@H](N)[C@@H](C)c2ccccc2)CSSC1(C)C)C(N)=O,–,–,–,1500 nM,> 15000 nM,–
C[C@@H](O)[C@H](NC(=O)[C@H]1NC(=O)[C@H]([C@@H](C)O)NC(=O)[C@H](CCCN=C(N)N)NC(=O)[C@@H](Cc2c[nH]c3ccccc23)NC(=O)[C@H](Cc2ccc(O)cc2)NC(=O)[C@@H](NC(=O)[C@@H](N)[C@@H](C)c2ccccc2)CSSC1(C)C)C(N)=O,1,0%,35%,–,–,–
C[C@@H](O)[C@H](NC(=O)[C@H]1NC(=O)[C@H]([C@@H](C)O)NC(=O)[C@H](CCCN=C(N)N)NC(=O)[C@@H](Cc2c[nH]c3ccccc23)NC(=O)[C@H](Cc2ccc(O)cc2)NC(=O)[C@@H](NC(=O)[C@H]2Cc3c([nH]c4ccccc34)CN2)CSSC1(C)C)C(N)=O [listing 1 of 2 here],–,–,–,173 nM,211 nM,–
C[C@@H](O)[C@H](NC(=O)[C@H]1NC(=O)[C@H]([C@@H](C)O)NC(=O)[C@H](CCCN=C(N)N)NC(=O)[C@@H](Cc2c[nH]c3ccccc23)NC(=O)[C@H](Cc2ccc(O)cc2)NC(=O)[C@@H](NC(=O)[C@H]2Cc3c([nH]c4ccccc34)CN2)CSSC1(C)C)C(N)=O [listing 2 of 2 here],1.2,18%,–,–,–,–
C[C@H](c1ccccc1)[C@H](N)C(=O)N[C@H]1CSSC(C)(C)[C@@H](C(=O)N[C@H](C(N)=O)[C@@H](C)O)NC(=O)[C@H]([C@@H](C)O)NC(=O)[C@H](CCCN=C(N)N)NC(=O)[C@@H](Cc2c[nH]c3ccccc23)NC(=O)[C@H](Cc2ccc(O)cc2)NC1=O [listing 1 of 2 here],–,–,–,5420 nM,13200 nM,–
C[C@H](c1ccccc1)[C@H](N)C(=O)N[C@H]1CSSC(C)(C)[C@@H](C(=O)N[C@H](C(N)=O)[C@@H](C)O)NC(=O)[C@H]([C@@H](C)O)NC(=O)[C@H](CCCN=C(N)N)NC(=O)[C@@H](Cc2c[nH]c3ccccc23)NC(=O)[C@H](Cc2ccc(O)cc2)NC1=O [listing 2 of 2 here],–,13%,0%,–,–,1
C[C@@H](O)[C@H](NC(=O)[C@H]1NC(=O)[C@H]([C@@H](C)O)NC(=O)[C@H](CCCNC(=N)N)NC(=O)[C@@H](Cc2c[nH]c3ccccc23)NC(=O)[C@H](Cc2ccc(O)cc2)NC(=O)[C@@H](NC(=O)[C@H](N)[C@@H](C)c2c[nH]c3ccccc23)CSSC1(C)C)C(N)=O,–,–,–,12.1 nM,7480 nM,–
C[C@@H](O)[C@H](NC(=O)[C@H]1NC(=O)[C@H]([C@@H](C)O)NC(=O)[C@H](CCCN=C(N)N)NC(=O)[C@@H](Cc2c[nH]c3ccccc23)NC(=O)[C@H](Cc2ccc(O)cc2)NC(=O)[C@@H](NC(=O)[C@H](N)[C@@H](C)c2c[nH]c3ccccc23)CSSC1(C)C)C(N)=O,68,0%,0%,–,–,–
C[C@H](c1c[nH]c2ccccc12)[C@@H](N)C(=O)N[C@H]1CSSC(C)(C)[C@@H](C(=O)N[C@H](C(N)=O)[C@@H](C)O)NC(=O)[C@H]([C@@H](C)O)NC(=O)[C@H](CCCNC(=N)N)NC(=O)[C@@H](Cc2c[nH]c3ccccc23)NC(=O)[C@H](Cc2ccc(O)cc2)NC1=O,–,–,–,18.7 nM,3640 nM,–
C[C@H](c1c[nH]c2ccccc12)[C@@H](N)C(=O)N[C@H]1CSSC(C)(C)[C@@H](C(=O)N[C@H](C(N)=O)[C@@H](C)O)NC(=O)[C@H]([C@@H](C)O)NC(=O)[C@H](CCCN=C(N)N)NC(=O)[C@@H](Cc2c[nH]c3ccccc23)NC(=O)[C@H](Cc2ccc(O)cc2)NC1=O,39,0%,3.7%,–,–,–
C[C@@H](O)[C@H](NC(=O)[C@H]1NC(=O)[C@H]([C@@H](C)O)NC(=O)[C@H](CCCNC(=N)N)NC(=O)[C@@H](Cc2c[nH]c3ccccc23)NC(=O)[C@H](Cc2ccc(O)cc2)NC(=O)[C@@H](NC(=O)[C@@H](N)[C@@H](C)c2c[nH]c3ccccc23)CSSC1(C)C)C(N)=O,–,–,–,1360 nM,9180 nM,–
C[C@@H](O)[C@H](NC(=O)[C@H]1NC(=O)[C@H]([C@@H](C)O)NC(=O)[C@H](CCCN=C(N)N)NC(=O)[C@@H](Cc2c[nH]c3ccccc23)NC(=O)[C@H](Cc2ccc(O)cc2)NC(=O)[C@@H](NC(=O)[C@@H](N)[C@@H](C)c2c[nH]c3ccccc23)CSSC1(C)C)C(N)=O,2.6,0%,0%,–,–,–
C[C@@H](O)[C@H](NC(=O)[C@H]1NC(=O)[C@H]([C@@H](C)O)NC(=O)[C@H](CCCN=C(N)N)NC(=O)[C@@H](Cc2c[nH]c3ccccc23)NC(=O)[C@H](Cc2ccc(O)cc2)NC(=O)[C@@H](NC(=O)[C@H]2Cc3ccccc3CN2)CSSC1(C)C)C(N)=O (H-[dTic]CY[dW]RT[Pen]T-NH2; disulfide 2-7),60,1%,10%,–,–,–
